Reference: ChEMBL document CHEMBL3792280, “Design and synthesis of novel quinoxaline derivatives as potential candidates for treatment of multidrug-resistant and latent tuberculosis” (Bioorg Med Chem Lett, 2016)
pIC50: −log10 of the molar value. In brackets after ≈: the same amount, converted by molar mass.

Legend:
[1] = system: Mycobacterium tuberculosis; test: Antimicrobial activity against Mycobacterium tuberculosis H37Rv ATCC 27294 incubated for 7 days by BacTiter-Glo cell viability assay; format: functional, organism-based; details: for MIC: H37Rv ATCC 27294, 168 h; for pIC50 / IC90: H37Rv ATCC 27294, BacTiter-Glo, 168 h
[2] = system: Mycobacterium tuberculosis; test: Antimicrobial activity against Mycobacterium tuberculosis H37Rv SRI 1345 assessed as growth inhibition at MIC after 7 days; format: functional
Procedure, shortened: (§1)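 MIC in µg/mL, retested on susceptible H37Rv (SRI 1345) in the same panel as single-drug-resistant strains: isoniazid-, rifampin- and ofloxacin-resistant. Percent inhibition recorded at the MIC concentration. Ratio taken as MIC H37Rv / MIC resistant strain.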

J774 [3] = test: Cytotoxicity against mouse J774 cells assessed as cell viability at 10 times MIC by MTT assay relative to control; format: cell-based
[4] = system: Mycobacterium tuberculosis; test: Antimicrobial activity against Mycobacterium tuberculosis H37Rv ATCC 27294 infected in mouse J774 cells assessed as growth inhibition at 10 times lower MIC measured 7 days postinfection; format: functional
Procedure, shortened: (§2)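 Macrophages infected with H37Rv and treated at three concentrations 10-fold apart, chosen from the primary-screen H37Rv data. The middle concentration brackets the reported MIC, with the others ten-fold below and ten-fold above it. Read-out is log-reduction of intracellular bacterial burden.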

J774 [5] = test: Cytotoxicity against mouse J774 cells assessed as cell viability at MIC by MTT assay relative to control; format: cell-based
[6] = system: Mycobacterium tuberculosis; test: Antimicrobial activity against Mycobacterium tuberculosis H37Rv ATCC 27294 infected in mouse J774 cells assessed as log reduction in bacterial burden at 10 times lower MIC measured 7 days postinfection relative to control; format: functional; procedure, shortened: as §2
J774 [7] = test: Cytotoxicity against mouse J774 cells assessed as cell viability at 10 times lower MIC by MTT assay relative to control; format: cell-based
[8] = system: Mycobacterium tuberculosis; test: Antimicrobial activity against non-replicating Mycobacterium tuberculosis H37Rv SRI 1345 assessed as inhibition of visual growth incubated for 7 days under anaerobic condition by low oxygen recovery assay; format: functional; details: H37Rv SRI 1345, 168 h
[9] = system: Mycobacterium tuberculosis; test: Antimicrobial activity against Mycobacterium tuberculosis H37Rv SRI 1345 after 7 days; format: functional; details: H37Rv SRI 1345, 168 h; procedure, shortened: as §1
[10] = system: Mycobacterium tuberculosis; test: Antimicrobial activity against Mycobacterium tuberculosis H37Rv ATCC 27294 infected in mouse J774 cells assessed as log reduction in bacterial burden at MIC measured 7 days postinfection relative to control; format: functional; procedure, shortened: as §2
[11] = system: Mycobacterium tuberculosis; test: Antimicrobial activity against Mycobacterium tuberculosis H37Rv ATCC 27294 infected in mouse J774 cells assessed as log reduction in bacterial burden at 10 times lower MIC measured 7 days postinfection relative to rifampicin; format: functional; procedure, shortened: as §2
[12] = system: Mycobacterium tuberculosis; test: Antimicrobial activity against Mycobacterium tuberculosis H37Rv ATCC 27294 infected in mouse J774 cells assessed as log reduction in bacterial burden at 10 times MIC measured 7 days postinfection relative to control; format: functional; procedure, shortened: as §2
[13] = system: Mycobacterium tuberculosis; test: Ratio of MBC for Mycobacterium tuberculosis H37Rv SRI 1345 to MIC for Mycobacterium tuberculosis H37Rv SRI 1345; format: functional
Procedure, shortened: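 MBC read from colony-forming unit counts; ratio computed as MBC / MIC against H37Rv.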

[14] = system: Mycobacterium tuberculosis; test: Antimicrobial activity against Mycobacterium tuberculosis H37Rv SRI 1345 assessed as inhibition of visual growth after 18 to 24 hrs; format: functional; details: read-out: MBC99.9

Row | Structure (SMILES) | MIC [1] | pIC50 [1] | IC90 [1] | also measured
1 | Cc1c(C(=O)/C=C/c2ccc([N+](=O)[O-])s2)[n+]([O-])c2cc(Cl)ccc2[n+]1[O-] | 25 µM (≈ 9.79 µg/mL) | 5.14 | 13 µM | –
2 | O=C(c1ccc(F)cc1)c1c(C(F)(F)F)[n+]([O-])c2cc(F)c(F)cc2[n+]1[O-] | 12.5 µM (≈ 4.85 µg/mL) | 5.28 | 8 µM | –
3 | CCc1nc(N)nc(N)c1-c1ccc(Cl)cc1 [PYRIMETHAMINE] | 50 µM (≈ 12.4 µg/mL) | 4.63 | 36 µM | –
4 | O=C(c1ccc(F)cc1)c1c(C(F)(F)F)[n+]([O-])c2cc(Cl)c(Cl)cc2[n+]1[O-] | 6.2 µM (≈ 2.61 µg/mL) | 5.44 | 4.5 µM | –
5 | CC(=O)c1c(C(F)(F)F)[n+]([O-])c2cc(N3CCCCC3)c(N3CCCCC3)cc2[n+]1[O-] | 6.2 µM (≈ 2.72 µg/mL) | 5.66 | 4.6 µM | –
6 | Cc1c(C(=O)/C=C/c2ccc([N+](=O)[O-])s2)[n+]([O-])c2ccccc2[n+]1[O-] | – | < 4.00 | > 100 µM | –
7 | Cc1c(C(=O)/C=C/c2ccc([N+](=O)[O-])o2)[n+]([O-])c2cc(Cl)ccc2[n+]1[O-] | 25 µM (≈ 9.39 µg/mL) | 4.87 | 20.8 µM | –
8 | CCOC(=O)c1c(C(F)(F)F)nc2cc(Cl)c(N3CCOCC3)cc2[n+]1[O-] | – | < 4.00 | > 100 µM | –
9 | O=C(c1ccc(F)cc1)c1c(C(F)(F)F)[n+]([O-])c2ccc(Cl)cc2[n+]1[O-] | 6.2 µM (≈ 2.4 µg/mL) | 5.43 | 4.5 µM | –
10 | O=C(c1ccco1)c1c(C(F)(F)F)nc2cc(Cl)c(N3CCOCC3)cc2[n+]1[O-] | – | < 4.00 | > 100 µM | –
11 | Cc1ccc2c(c1)[n+]([O-])c(C(=O)/C=C/c1ccccc1)c(C)[n+]2[O-] | 25 µM (≈ 8.01 µg/mL) | 5.14 | 14.7 µM | –
12 | CC(=O)c1c(C(F)(F)F)nc2cc(F)c(N3CCSCC3)cc2[n+]1[O-] | 3.1 µM (≈ 1.16 µg/mL) | 5.89 | 1.8 µM | growth inhibition (GI) [2]: 51%; Activity (J774 [3]): 26%; growth inhibition (GI) [4]: >99%; Activity (J774 [5]): 81%; log reduction in bacterial burden [6]: 2.17; Activity (J774 [7]): 70%; MIC [8]: > 12 µg/mL; MIC [9]: 0.75 µg/mL (≈ 2 µM); log reduction in bacterial burden [10]: 1.66; Log reduction in bacterial burden relative to rifampicin [11]: 3; log reduction in bacterial burden [12]: 1.76
13 | N[C@@H]1CONC1=O [CYCLOSERINE] | 50 µM (≈ 5.1 µg/mL) | 4.68 | 33.1 µM | –
14 | CC[C@@H](CO)NCCN[C@@H](CC)CO [ETHAMBUTOL] | 6.2 µM (≈ 1.27 µg/mL) | 5.92 | 1.8 µM | –
15 | Cc1c(C(=O)/C=C/c2ccc([N+](=O)[O-])s2)[n+]([O-])c2cc(Cl)c(Cl)cc2[n+]1[O-] | – | < 4.00 | > 100 µM | –
16 | CO[C@H]1/C=C/O[C@@]2(C)Oc3c(C)c(O)c4c(O)c(c(/C=N/N5CCN(C)CC5)c(O)c4c3C2=O)NC(=O)/C(C)=C\C=C\[C@H](C)[C@H](O)[C@@H](C)[C@@H](O)[C@@H](C)[C@H](OC(C)=O)[C@@H]1C [RIFAMPIN] | 0.04 µM (≈ 0.0329 µg/mL) | 7.70 | 0.03 µM | growth inhibition (GI) [2]: 55%; Activity (J774 [3]): 80%; Activity (J774 [5]): 87%; Ratio [13]: 15.6; log reduction in bacterial burden [6]: 0.48; Activity (J774 [7]): 93%; MIC [8]: 0.39 µg/mL (≈ 0.474 µM); MIC [9]: 0.05 µg/mL (≈ 0.0608 µM); log reduction in bacterial burden [10]: 1.73; log reduction in bacterial burden [12]: 2.68; MBC [14]: 0.78 µg/mL (≈ 0.948 µM)
17 | O=C(c1ccc(F)cc1)c1c(C(F)(F)F)[n+]([O-])c2ccc(F)cc2[n+]1[O-] | 6.2 µM (≈ 2.3 µg/mL) | 5.51 | 4 µM | –
18 | Cc1c(C(=O)/C=C/c2ccccc2)[n+]([O-])c2ccccc2[n+]1[O-] | 12.5 µM (≈ 3.83 µg/mL) | 5.24 | 11.5 µM | –
19 | CC(=O)c1c(C(F)(F)F)[n+]([O-])c2cc(F)c(N3CCC(N4CCOCC4)CC3)cc2[n+]1[O-] | 12.5 µM (≈ 5.73 µg/mL) | 5.40 | 7.2 µM | –
20 | CC(C)C(=O)c1c(C(F)(F)F)nc2cc(N3CCOCC3)c(N3CCOCC3)cc2[n+]1[O-] | 25 µM (≈ 11.4 µg/mL) | 5.08 | 17.9 µM | –
21 | O=C(c1ccco1)c1c(C(F)(F)F)[n+]([O-])c2cc(Cl)c(N3CCOCC3)cc2[n+]1[O-] | 3.1 µM (≈ 1.38 µg/mL) | 5.92 | 2.1 µM | growth inhibition (GI) [2]: 61%; Activity (J774 [3]): 37%; growth inhibition (GI) [4]: >90%; log reduction in bacterial burden [6]: 1.68; Activity (J774 [7]): 88%; MIC [8]: 0.25 µg/mL (≈ 0.563 µM); MIC [9]: 2 µg/mL (≈ 4.51 µM); log reduction in bacterial burden [10]: 1.57; Log reduction in bacterial burden relative to rifampicin [11]: 3; log reduction in bacterial burden [12]: 2.67
22 | Cc1c(C(=O)/C=C/c2ccccc2)[n+]([O-])c2cc(Cl)ccc2[n+]1[O-] | 3.1 µM (≈ 1.06 µg/mL) | 5.82 | 1.7 µM | growth inhibition (GI) [2]: 80%; Activity (J774 [3]): 26%; growth inhibition (GI) [4]: >99%; Activity (J774 [5]): 81%; log reduction in bacterial burden [6]: 2.11; Activity (J774 [7]): 70%; log reduction in bacterial burden [10]: 1.68; Log reduction in bacterial burden relative to rifampicin [11]: 3; log reduction in bacterial burden [12]: 1.76
23 | NNC(=O)c1ccncc1 [ISONIAZID] | 0.3 µM (≈ 0.0411 µg/mL) | 7.00 | 0.2 µM | –
24 | Cc1ccc2c(c1)[n+]([O-])c(C(=O)/C=C/c1ccc([N+](=O)[O-])s1)c(C)[n+]2[O-] | – | < 4.00 | > 100 µM | –
25 | CC(=O)c1c(C(F)(F)F)[n+]([O-])c2cc(F)c(N3CCCCC3)cc2[n+]1[O-] | 1.6 µM (≈ 0.597 µg/mL) | 6.00 | 1.5 µM | growth inhibition (GI) [2]: 78%; Activity (J774 [3]): 65%; growth inhibition (GI) [4]: >90%; Activity (J774 [5]): 53%; log reduction in bacterial burden [6]: 1.74; Activity (J774 [7]): 83%; MIC [8]: > 8 µg/mL; MIC [9]: 1 µg/mL (≈ 2.68 µM); log reduction in bacterial burden [10]: 1.5; Log reduction in bacterial burden relative to rifampicin [11]: 3; log reduction in bacterial burden [12]: 2.66
26 | NCC[C@H](O)C(=O)N[C@@H]1C[C@H](N)[C@@H](O[C@H]2O[C@H](CN)[C@@H](O)[C@H](O)[C@H]2O)[C@H](O)[C@H]1O[C@H]1O[C@H](CO)[C@@H](O)[C@H](N)[C@H]1O [AMIKACIN] | 0.2 µM (≈ 0.117 µg/mL) | 6.99 | 0.141 µM | –
27 | Cc1c(C(=O)/C=C/c2ccc([N+](=O)[O-])o2)[n+]([O-])c2ccccc2[n+]1[O-] | 25 µM (≈ 8.53 µg/mL) | 4.76 | 24.6 µM | –
28 | CC(=O)c1c(C(F)(F)F)[n+]([O-])c2cc(F)c(N3CCC(O)CC3)cc2[n+]1[O-] | 12.5 µM (≈ 4.87 µg/mL) | 5.27 | 10.7 µM | –
29 | Cc1ccc2c(c1)[n+]([O-])c(C(=O)/C=C/c1ccc([N+](=O)[O-])o1)c(C)[n+]2[O-] | 50 µM (≈ 17.8 µg/mL) | 4.53 | 38.1 µM | –
